Compound activity deposited in PubChem BioAssay by The Scripps Research Institute Molecular Screening Center.
Hits are enriched below; roughly 1.8% of the tested compounds scored in any of these assays.
NPY2 pot ag – NPY-Y2 potentiators or agonists, primary screen, cell-based | AID 1359, 2008 | activation, % at 3.6 µM | cells expressing NPY-Y2, potentiator/agonist read-out | Neuropeptide Y receptor type 2 (Homo sapiens), P49146 | 220,000 tested, 0.45% active; in the data active means activation above about 27%;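 further: cells stimulated with NPY near EC25 plus isoproterenol at EC100; 0% = vehicle plus submaximal agonist and 100% = vehicle plus saturating agonist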
NPY-Y1 PAM-ag – NPY-Y1 receptor potentiators or agonists, primary screen, cell-based; Neuropeptide Y receptor type 1 (Homo sapiens), P25929; activation, % at 3.6 µM; NPY-Y1 expressing cells, potentiator/agonist activation; 220,000 tested, 0.37% active; in the data active means activation above about 33%, passing the limit was not always enough;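 further: cells stimulated with NPY at EC10 then isoproterenol at EC100; 0% = low agonist plus stimulus and 100% = saturating agonist plus stimulus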
Target sequence (P25929 whole entry, looked up): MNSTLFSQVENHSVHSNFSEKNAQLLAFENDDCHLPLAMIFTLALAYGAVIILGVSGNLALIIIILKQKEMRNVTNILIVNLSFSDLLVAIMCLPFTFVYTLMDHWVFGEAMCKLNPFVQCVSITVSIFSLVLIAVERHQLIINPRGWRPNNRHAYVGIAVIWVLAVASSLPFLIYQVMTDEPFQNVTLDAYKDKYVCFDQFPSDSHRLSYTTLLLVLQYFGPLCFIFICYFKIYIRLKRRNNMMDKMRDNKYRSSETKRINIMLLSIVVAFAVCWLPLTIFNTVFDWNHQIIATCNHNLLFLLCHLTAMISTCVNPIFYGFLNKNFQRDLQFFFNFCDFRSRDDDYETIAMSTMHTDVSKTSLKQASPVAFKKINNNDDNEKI
NPY-Y1 antag – NPY-Y1 receptor antagonists, primary screen, cell-based | Neuropeptide Y receptor type 1 (Homo sapiens), P25929 | HEK293-CNG Y1 cells, membrane potential fluorescence; NPY at EC95, then isoproterenol | inhibition, % at 3.6 µM | 200,000 tested, 1% active | AID 1040, 2008;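 active means inhibition above the campaign mean inhibition of all tested compounds plus 3 SD, cut at about 20% in these data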;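 further: 0% = DMSO wells given NPY plus isoproterenol and 100% = isoproterenol alone without NPY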
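Material: Y1- and CNG-channel-expressing HEK293 cells / Probe or stimulus: NPY 25 nM then isoproterenol 1 µM plus Ro 20-1724 25 µM / Doses: 3.6 µM single dose, DMSO 0.4% / Schedule: compound incubation 1 h at room temperature, readout 45 min post-stimulation / Signal: membrane potential fluorescence / Benchmarks: isoproterenol-only wells as full block versus NPY-plus-isoproterenol wells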
NPY-Y2 antag – NPY-Y2 receptor antagonists, primary screen, cell-based; Neuropeptide Y receptor type 2 (Homo sapiens), P49146; 140,000 tested, 0.99% active; NPY-Y2 expressing cells, antagonist mode; inhibition, % at 2.7 µM; AID 793, 2007; in the data active means inhibition above about 17%;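 further: 0% = vehicle with agonist challenge and 100% = reference antagonist with challenge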
NPY-Y2 confirm – NPY-Y2 potentiators or agonists, confirmation, cell-based; shares compounds with NPY2 pot ag; cell-based NPY-Y2 potentiator/agonist assay; activation, % at 3.6 µM; 450 tested, 20% active; in the data active means activation above about 33%
NPY-Y1 potentiator – NPY-Y1 potentiators or agonists, counter-screen for NPY-Y2 potentiator project, cell-based, fluorescence | Y1 HEK293-CNG cells, membrane potential fluorescence | shares compounds with NPY2 pot ag | activation, % at 3.6 µM | AID 1651, 2009 | 450 tested, 20% active; in the data active means activation above about 45%;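 further: cells stimulated with submaximal NPY then isoproterenol with phosphodiesterase inhibitor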
NPY-Y1 agonist 2 – NPY-Y1 direct agonists, selectivity assay for NPY-Y2 potentiator project, cell-based, fluorescence; shares compounds with NPY2 pot ag; HEK293 Y1-CNGC, membrane potential fluorescence, agonism; activation, % at 3.6 µM; 450 tested, 37% active;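 active means activation above the mean of DMSO-only control wells plus 3 SD, cut at about 18% in these data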;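 further: cells stimulated with 1 µM isoproterenol plus the PDE inhibitor Ro 20-1724; 0% = isoproterenol with DMSO and no NPY and 100% = 40 nM NPY; Y1 agonists lower the membrane potential dye signal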
CNGC inh – CNGC cAMP sensor activity inhibitors, counter-screen for NPY-Y2 potentiator project, cell-based, HEK293-CNG parental, membrane potential fluorescence; shares compounds with NPY2 pot ag; isoproterenol cAMP; inhibition, % at 3.6 µM; 450 tested, 32% active;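 active means inhibition above the control-well mean plus 3 SD of those wells, cut at about 22% in these data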;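 further: 0% = DMSO with isoproterenol and 100% = DMSO without isoproterenol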
NPY-Y2 ag 2 – NPY-Y2 direct agonists, counter-screen for NPY-Y2 potentiator project, cell-based, fluorescence; shares compounds with NPY2 pot ag; HEK293 Y2/CNGC cells, membrane potential fluorescence, agonist mode; activation, % at 3.6 µM; 450 tested, 56% active;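 active means activation above the mean of solvent-only control wells plus 3 SD, cut at about 10% in these data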;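 further: cells stimulated by isoproterenol with no NPY added so direct agonism is tested; 0% = DMSO with isoproterenol alone and 100% = NPY at EC100 plus isoproterenol; agonism lowers probe fluorescence through less cAMP and CNG channel opening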
Active calls of the source: *; · = no result shown.

SMILES	NPY2 pot ag	NPY-Y1 PAM-ag	NPY-Y1 antag	NPY-Y2 antag	NPY-Y2 confirm	NPY-Y1 potentiator	NPY-Y1 agonist 2	CNGC inh	NPY-Y2 ag 2
CCC(=O)Nc1ccc(C(=O)CSc2nnc(-c3ccc(NS(=O)(=O)CC)cc3)o2)cc1OC	-10	19	·	·	·	·	·	·	·
Cc1ccc(NS(=O)(=O)c2cccc(C(=O)Nc3c(C)n(C)n(-c4ccccc4)c3=O)c2)cc1	58*	-18	·	·	-3	-2	-11	0	-1
C/C(=N\Nc1ccc([N+](=O)[O-])cc1)c1ccc(N2CCOCC2)cc1	19	22	·	·	·	·	·	·	·
CC(=O)c1ccc(NC(=O)Nc2cccc(Cl)c2)cc1	11	18	-7	-1	·	·	·	·	·
COc1ccc(NC(=O)c2cccnc2SC)cc1OC	9	5	-2	·	·	·	·	·	·
COC(=O)CN1C(=S)N(c2ccc(Cl)cc2)C(=O)C1CC(=O)Nc1ccc(Cl)cc1 (stereo unspecified)	55*	48	-11	2	49*	72*	67*	60*	67*
COc1ccc2c(c1)c(CC(=O)Nc1nnc(C3CC3)s1)c(C)n2C(=O)c1ccc(Cl)cc1	49*	49	·	·	12	10	21*	-4	12*
COc1cc2[nH]c3c(=O)n4c(nc3c2cc1OC)SCCC4	1	-7	-6	·	·	·	·	·	·
COc1cc(C(=O)Nc2ccc3c(c2)C(=O)c2ccccc2C3=O)cc(OC)c1OC	-2	-23	3	4	·	·	·	·	·
O=C(CN1c2ccccc2Sc2ccccc21)NNC(=O)Nc1ccc(Cl)c(Cl)c1	6	-17	·	·	·	·	·	·	·
COC(=O)COc1ccc2c(-c3ccc(OC)cc3)cc(=O)oc2c1	98*	98*	2	5	·	·	·	·	·
CC(NCc1ccc(F)cc1)C(=O)Nc1cc(S(=O)(=O)N2CCCCC2)ccc1Cl (stereo unspecified)	1	-21	-5	·	·	·	·	·	·
N/C(=N\N=C\c1ccc(Br)o1)c1nonc1N	-15	17	·	·	·	·	·	·	·
O=C(O)c1ccc(OCc2cn3ccccc3n2)cc1	101*	9	·	·	2	7	-1	3	13*
CCOC(=O)C1CCCN(Cc2ccccc2OCC)C1 (stereo unspecified)	-10	-1	0	4	·	·	·	·	·
Fc1ccc(Nc2nc(-c3cccnc3)cs2)cc1	34*	33	-13	·	35*	58*	59*	43*	43*
NC(=O)c1oc2ccccc2c1NC(=O)C1COc2ccccc2O1 (stereo unspecified)	5	15	-5	·	·	·	·	·	·
N#C/C(=N\Nc1ccc(Cl)cc1)C(N)=S	54*	38	·	·	2	-5	-9	-6	3
